Hits are enriched below; roughly 2.1% of the tested compounds scored in any of these assays.
FID counter – compounds displacing fluorescent DNA intercalator, primary screen, artefact control for HCV NS3 helicase inhibitor project, biochemical, FID fluorescence. DNA fluorescent intercalator displacement. inhibition, % at 7.9 µM. 290,000 compounds, 0.17% hits; in the data active = inhibition above about 37%;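 note: higher means more ethidium bromide displaced from hairpin DNA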
IMP-1 inh – IMP-1 metallo-beta-lactamase inhibitors, primary screen, biochemical, epi-absorbance readout, Pseudomonas aeruginosa enzyme. 290,000 compounds, 0.45% hits. purified IMP-1, nitrocefin hydrolysis, epi-absorbance fluorescence. AID 1556, 2009. inhibition, % at 5.6 µM;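 active = inhibition above the mean plus 3 SD of all compounds in the same screening run, cut at about 4.5% in these data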
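assay system = purified recombinant IMP-1 metallo-beta-lactamase enzyme | schedule = 15 min preincubation plus 25 min reaction at 25 °C | signal = Epi-absorbance fluorescence, 480 nm excitation, 530 nm emission | read-out basis = percent inhibition from optical density relative to buffer-blank wells | controls = IMP-1 with DMSO as 0%, enzyme-free DMSO as 100%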
UBC9 SUMO inh – inhibitors of in vitro SUMOylation cascade, primary screen, biochemical, HTRF, uHTS; SUMO-conjugating enzyme UBC9 (Homo sapiens), P63279; 290,000 compounds, 0.36% hits; HTRF SUMOylation assay, SAE1/SAE2 + UBC9; inhibition, % at 35 µM; in the data active = inhibition above about 50%, passing the limit was not always enough
Target sequence (P63279 whole entry, looked up): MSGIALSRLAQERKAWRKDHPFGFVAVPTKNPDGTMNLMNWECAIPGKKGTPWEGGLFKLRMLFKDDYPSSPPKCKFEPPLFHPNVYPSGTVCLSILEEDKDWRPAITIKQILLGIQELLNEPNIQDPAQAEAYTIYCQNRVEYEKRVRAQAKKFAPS
VIM-2 inhibitor – VIM-2 metallo-beta-lactamase inhibitors, primary screen, biochemical, epi-absorbance readout, Pseudomonas aeruginosa enzyme. purified VIM-2, nitrocefin hydrolysis, epi-absorbance fluorescence. inhibition, % at 5.6 µM. 290,000 compounds, 0.89% hits;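 active = inhibition above the mean of all tested compounds plus 3 SD, cutoff set per screening run, cut at about 7.5% in these data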;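 note: red hydrolysis product quenches plate fluorescence so inhibitors raise well fluorescence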
NS3 helicase inh – inhibitors of HCV NS3 helicase, primary screen, biochemical, Cy5 molecular beacon fluorescence | NS3 helicase DNA unwinding | inhibition, % at 10.9 µM | 290,000 compounds, 0.56% hits;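 active = inhibition above the mean of all tested compounds plus 3 SD, set per campaign, cut at about 35% in these data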
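test system = hepatitis C virus NS3 helicase domain fragment enzyme | reagent = annealed dual-labelled DNA beacon duplex, ATP-started | times = 1 h at 25 °C | detection = Cy5 fluorescence, 0 and 60 min reads | read-out basis = percent inhibition from t60/t0 fluorescence ratio | control set = DMSO and thioflavine S | replication = one well per compound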
Large screens that a line does not name were inactive.

CC(C)(C)NC(=O)C(c1ccncc1)N(C(=O)Cn1nnc(-c2ccc(F)cc2)n1)c1cccc(F)c1 (stereo not given)	none
CC1=[N+](C)c2c(ccc3cccnc23)C1(C)C	UBC9 SUMO inh 90
CCOc1ccc(OCCCC(=O)NCCc2ccc(OC)cc2)cc1	none
COc1ccc(NC(=O)Cn2nnc(C(=O)Nc3ccc(F)c(Cl)c3)c2N)cc1	IMP-1 inh 8.1
COc1ccc(/C=N/NC(=O)C(N)=O)c(OC)c1OC	IMP-1 inh 8.4
O=Cc1coc2ccc3ccccc3c2c1=O	IMP-1 inh 35.5
CCN(CC)CCOC(=O)c1ccc(N/C=C(/C#N)c2nc(-c3ccc(OC)cc3)cs2)cc1	none
O=C1CCCc2cc3c(cc21)CC1(C3)Cc2cc3c(cc2C1)C(=O)CCC3	UBC9 SUMO inh 82.2
CCN(c1cccc(C)c1)S(=O)(=O)c1ccc2c(c1)N(C(C)=O)CCS2	none
O=S(=O)(NCC1(N2CCOCC2)CCCCC1)c1ccc(Cl)cc1C(F)(F)F	none
CC(C)C[C@H]1CNC(=O)C(=O)N1C[C@H](C)NC(=O)Cc1ccccc1	none
CCOc1cc2c(C#N)c(N3CCOCC3)nc(N)c2c(N)n1	UBC9 SUMO inh 97 (no result: FID counter, IMP-1 inh, VIM-2 inhibitor, NS3 helicase inh)
Nn1c(SCc2ccc([N+](=O)[O-])cc2)nc2ccccc2c1=O	IMP-1 inh 7.6
COc1cc(OC)cc(C(=O)N[C@H](C(=O)Nc2nc3ccc(S(C)(=O)=O)cc3s2)C(C)C)c1	none
CCc1ccc2c(c1)C(NC(C)=O)C(=O)N2CCN1CCOCC1 (stereo not given)	UBC9 SUMO inh 60.5
CC(C)N(C(=O)CN1C(=O)NC(c2ccccc2)(c2ccccc2)C1=O)C(C)C	none
Cc1cccn2c(=O)c3cc(C(=O)NC4CCCCC4)c(=N)n(Cc4ccccc4)c3nc12	none
CCCn1c(C)nc2c(c1=O)c1nc3ccccc3nc1n2CCC1=CCCCC1	VIM-2 inhibitor 8.3
CN(CCO)c1nc(N)c2c(N)nc3c(c2c1C#N)CC(=O)N3Cc1cccs1	UBC9 SUMO inh 101
CCC1CCCCN1CCCNC(=O)c1cn(CC)c2ccc(S(=O)(=O)N3CCc4ccccc4C3)cc2c1=O (stereo not given)	FID counter 48.8
O=C1NCCCC2c3cc(O)c4ccccc4c3OC12N1CCCCC1 (stereo not given)	UBC9 SUMO inh 56
COc1cccc(/C=C2\Oc3cc(OCC(=O)N4Cc5ccccc5C[C@H]4C(=O)O)ccc3C2=O)c1	VIM-2 inhibitor 9.8
O=c1nc2ccc(Cl)cn2c2ccc(S(=O)(=O)N3CCOCC3)cc12	VIM-2 inhibitor 11
Cc1ccc(NC(=O)C2CCN(S(=O)(=O)c3ccc4c(c3)NC(=O)C(C)S4)CC2)cc1Cl (stereo not given)	none
Cn1nc(C(=O)Nc2ccccc2N2CCCC2)c2ccccc2c1=O	none
CCc1nc(SCc2ccccc2C)n[nH]1	none
CCn1c(CC(=O)Nc2ccccc2)nnc1SCC(=O)Nc1nnc(C)s1	none
O=S(=O)(NC1c2cccc3cccc(c23)C1N1CCNCC1)c1ccc(Cl)cc1 (stereo not given)	FID counter 43.2
COC(=O)c1cc(C(=O)OC)cc(N2C(=O)CC(NNC(=O)c3ccccc3Cl)C2=O)c1 (stereo not given)	VIM-2 inhibitor 9.6
O=C(CSc1nnc(NC(=O)C2CC(=O)N(c3ccccc3)C2)s1)NCc1ccco1 (stereo not given)	none
CN(C)/C=C/c1c([N+](=O)[O-])c2ccc(O)cc2n1-c1ccccc1	none
Cc1nc(S/C(=C/c2ccc(OCc3ccc(C(=O)O)cc3)cc2)C(=O)O)n[nH]1	UBC9 SUMO inh 58.4
COc1ccc(CC(=O)Nc2nc(-c3ccncc3)cs2)cc1	IMP-1 inh 6.7
CCCOc1ccc(C2C(C(=O)c3ccc(C)o3)=C(O)C(=O)N2Cc2cccnc2)cc1 (stereo not given)	none
COc1ccc2nc(NC(=O)Cn3cnc4ccccc4c3=O)sc2c1	none
O=C(O)c1ccc(N2C(=O)/C(=C/c3ccc(-c4ccc([N+](=O)[O-])cc4)o3)C=C2c2ccccc2)cc1	NS3 helicase inh 39.7
Cc1cc(-c2n[nH]c(=S)n2Cc2ccccc2)cs1	VIM-2 inhibitor 7.9
CCN(c1ccc2c(c1)OCO2)S(=O)(=O)c1cc(Br)cc2c1N(C(C)=O)CC2	IMP-1 inh 7.4
CCNC(=O)NC(=O)COC(=O)c1ccccc1SCC(=O)NC(=O)NCC	VIM-2 inhibitor 11
CC(=O)N(CCCN(C)C)Cc1ccccn1	none
CC(=O)N(CCCc1ccc(C(C)(C)C)cc1)CCCN(C)C	FID counter 38
CCOC(=O)c1ccc2c(c1)n(CC)c(/C=C/N(C)c1ccccc1)[n+]2CC	none
CC(=O)N1CCN(C2c3cccc4cccc(c34)C2NS(=O)(=O)c2ccccc2)CC1 (stereo not given)	none
Cn1cc(C(=O)C(F)(F)F)c2ccccc21	IMP-1 inh 5.8
NC(=S)Nc1ccc(Oc2ccc(NC(N)=S)cc2)cc1	IMP-1 inh 15
Cc1ccc(-c2nc(NCCN(C)C)c3ccccc3n2)cc1	FID counter 70.7
O=C1NC(=S)S/C1=C\C=C\c1ccc([N+](=O)[O-])o1	UBC9 SUMO inh 86.4
COc1ccc2c(c1)cc(C(=O)N[C@H](C(=O)N1CCC[C@H]1C(=O)O)C(C)C)n2C	none
O=C(OCC(=O)N1CCCC1)c1ccc(NS(=O)(=O)c2cccs2)cc1O	none
O=C(COC(=O)Cc1ccc(S(=O)(=O)N2CCCCC2)s1)Nc1ccc2c(c1)OCO2	none
COc1ccccc1Oc1c(C)oc2c(CN3CCN(C)CC3)c(O)ccc2c1=O	UBC9 SUMO inh 52
OCCSc1nc(-c2cccnc2)nc2ccccc12	VIM-2 inhibitor 7.7
CN1CCN(CCCNC(=O)c2ccc(CSCc3cccc(Cl)c3)o2)CC1	IMP-1 inh 6.8
O=C(Nc1ccc(NC(=O)c2cccs2)c(Cl)c1)c1cccs1	none
CCC(=O)Nc1nc2c(OC)ccc(OC)c2s1	IMP-1 inh 4.9
COCc1cc(CN2CCCC2)c(O)c2ncccc12	VIM-2 inhibitor 8.2
COc1cccc2sc3ccc(NCCC4CCCN4C)cc3c(=O)c12 (stereo not given)	VIM-2 inhibitor 8.4
Cc1ccc2c(c1)N(CC(=O)N1CCCCC1)C(=O)C(C)O2 (stereo not given)	none
CCc1cc(=O)oc2c(C)c(OCC(=O)NCCCN3CCOCC3)ccc12	none
CCCCCCCCCCOC(=O)Cn1c(COc2ccccc2OC)[n+](C)c2ccccc21	FID counter 46
CN(C)CCCN1C(=O)c2cccc3c([N+](=O)[O-])ccc(c23)C1=O	FID counter 41.2
CCCNC(=O)CCc1c(C)nc2nc(C)nn2c1C	none
Cc1ccc(N=Cc2sc(O)c3ccccc23)c(C)c1	IMP-1 inh 28
Cc1ccc(Cl)cc1Nc1nc(-c2sc(NC(=O)C(C)(C)C)nc2C)cs1	IMP-1 inh 18
O=C(N=C1SC2CS(=O)(=O)CC2N1c1ccccc1Cl)C1CCCO1 (stereo not given)	none
O=C(CCC(=O)N1CCN(Cc2ccc(F)cc2)CC1)Nc1nnc(C(F)(F)F)s1	none
CC(=O)Oc1ccc(Cn2cnc3cc4ccccc4cc32)cc1	IMP-1 inh 5.5
COc1cccc(/C=N/NC(=O)C(=O)N/N=C/c2cccc(OC)c2O)c1O	UBC9 SUMO inh 70.6

Assay outcomes: PubChem, several laboratories
